Converted amounts (≈) assume the structure as drawn.
How the values were obtained:
[1] = molecular target: D(2) dopamine receptor (Homo sapiens) (UniProt P14416); assay: Displacement of [3H]methyl-spiperone from human recombinant dopamine D2S receptor expressed in HEK293 cells assessed as remaining radioligand binding at 10 uM after 60 mins by scintillation counting method relative to control; format: cell-based
[2] = molecular target: Transient receptor potential cation channel subfamily A member 1 (Homo sapiens, UniProt O75762); assay: Antagonist activity at human TRPA1 expressed in tetracycline-inducible T-REx expression system transfected CHO cells assessed as inhibition of AITC-induced Ca2+ influx preincubated for 2 mins followed by AITC addition measured for 2 mins by Fluo-4 dye based FLIPR assay; format: cell-based
[3] = Volume of distribution at steady state in rat at 0.5 mg/kg, iv as single dose; format: ADME, organism-based; conditions: in vivo, read-out: Vdss
Outline: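 Single intravenous dose of 0.5 mg/kg given to rats, formulated in 100% DMSO.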

[4] = AUC (infinity) in rat at 30 mg/kg, po; format: ADME, organism-based; parameters: dose 30 mg/kg, time infinity, route oral; conditions: in vivo
Outline: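 Rat oral PK at 30 mg/kg (10 mg/kg for one analogue) in 1% Tween 80/2% HPMC/97% water with methanesulfonic acid, pH 2.2.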

[5] = Solubility of compound in pH 7.4 phosphate buffered saline; format: physicochemical
[6] = Solubility of compound in simulated intestinal fluid; format: ADME
[7] = molecular target: Transient receptor potential cation channel subfamily A member 1 (Rattus norvegicus, UniProt Q6RI86); assay: Antagonist activity at rat TRPA1 expressed in tetracycline-inducible T-REx expression system transfected CHO cells assessed as inhibition of methylglyoxal-induced 45Ca2+ uptake preincubated for 10 mins followed by methylglyoxal addition measured after 3 mins by TopCount microplate scintillator counting method; format: cell-based
Outline: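 Compound given 10 min at RT in HBSS/1 mM HEPES/0.1 mg/mL BSA, final 2.0 nM–40 μM (1:3 steps); then methylglyoxal (final 2.74 mM) plus 45Ca2+ (final 10 μCi/mL) in Ham's F-12/15 mM HEPES/0.1% BSA, 3 min at RT. Cells washed three times, then scintillation counted. MG uptake = 100%, no-agonist buffer = 0%. Four-parameter fit gives IC50.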

Plasma = assay: Unbound plasma concentration in Harlan Sprague-Dawley rat model of AITC-induced flinching at 3 mg/kg, po at 1 hr; format: ADME, organism-based; conditions: in vivo
Outline: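 Rats were given vehicle (2% HPMC/1% Tween-80) or compound orally at 1, 3, 10 or 30 mg/kg. After 1 h, 0.1% AITC was injected into one left ventral hind paw, and nocifensive flinching was recorded over the first minute. Unbound plasma concentration was measured at 1 h, n = 8 per dose. In vivo IC50/IC90 came from the exposure–response relationship across individual animals.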

Rattus norvegicus = organism: Rattus norvegicus; assay: Displacement of [35S]TBPS from GABA gated chloride channel in rat cerebral cortex assessed as remaining radioligand binding at 10 uM after 120 mins by scintillation counting method relative to control; format: tissue-based
[8] = molecular target: C-C chemokine receptor type 2 (Homo sapiens) (UniProt P41597); assay: Displacement of [125I]MCP-1 from human recombinant CCR2 expressed in HEK293 cells assessed as remaining radioligand binding at 10 uM after 60 mins by scintillation counting method relative to control; format: cell-based
[9] = molecular target: 5-hydroxytryptamine receptor 6 (Homo sapiens) (UniProt P50406); assay: Displacement of [3H]LSD from human recombinant 5HT6 receptor expressed in CHO cells assessed as remaining radioligand binding at 10 uM after 120 mins by scintillation counting method relative to control; format: cell-based
5-hydroxytryptamine receptor 6 (Homo sapiens), sequence (P50406 whole entry): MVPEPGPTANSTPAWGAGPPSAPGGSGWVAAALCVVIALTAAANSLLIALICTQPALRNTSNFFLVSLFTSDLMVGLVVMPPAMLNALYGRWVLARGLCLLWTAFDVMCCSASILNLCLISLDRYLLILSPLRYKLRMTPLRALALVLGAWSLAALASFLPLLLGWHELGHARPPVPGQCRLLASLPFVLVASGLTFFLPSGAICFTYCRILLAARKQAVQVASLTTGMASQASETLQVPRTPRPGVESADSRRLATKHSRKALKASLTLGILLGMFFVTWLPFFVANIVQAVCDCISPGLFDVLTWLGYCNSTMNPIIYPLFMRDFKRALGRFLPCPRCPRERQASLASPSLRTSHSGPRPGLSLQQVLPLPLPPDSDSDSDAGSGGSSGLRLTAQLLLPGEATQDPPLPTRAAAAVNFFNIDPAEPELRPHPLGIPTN

C-C chemokine receptor type 2 (Homo sapiens), sequence (P41597 whole entry, looked up): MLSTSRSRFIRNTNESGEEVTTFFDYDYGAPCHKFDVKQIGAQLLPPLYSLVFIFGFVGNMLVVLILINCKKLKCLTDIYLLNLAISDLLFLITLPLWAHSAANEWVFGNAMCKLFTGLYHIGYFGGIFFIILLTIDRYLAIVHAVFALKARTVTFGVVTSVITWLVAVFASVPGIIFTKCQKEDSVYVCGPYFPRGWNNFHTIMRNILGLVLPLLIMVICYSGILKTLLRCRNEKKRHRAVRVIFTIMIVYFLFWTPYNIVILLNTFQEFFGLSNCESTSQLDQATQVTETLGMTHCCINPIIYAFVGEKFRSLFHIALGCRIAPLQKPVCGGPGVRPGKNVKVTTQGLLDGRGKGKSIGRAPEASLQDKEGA
D(2) dopamine receptor (Homo sapiens), sequence (P14416 whole entry): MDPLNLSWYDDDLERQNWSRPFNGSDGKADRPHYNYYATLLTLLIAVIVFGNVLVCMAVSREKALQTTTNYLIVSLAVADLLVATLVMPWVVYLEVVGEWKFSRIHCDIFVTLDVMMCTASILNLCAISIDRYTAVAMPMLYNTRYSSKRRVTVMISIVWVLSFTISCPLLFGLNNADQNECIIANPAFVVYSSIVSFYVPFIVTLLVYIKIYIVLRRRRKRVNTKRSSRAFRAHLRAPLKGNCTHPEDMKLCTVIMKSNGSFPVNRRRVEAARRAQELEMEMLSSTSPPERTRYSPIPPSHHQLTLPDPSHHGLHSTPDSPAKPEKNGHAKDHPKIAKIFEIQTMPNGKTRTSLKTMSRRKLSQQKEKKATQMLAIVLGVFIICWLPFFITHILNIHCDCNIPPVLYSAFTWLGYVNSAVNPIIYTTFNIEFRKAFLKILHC
Transient receptor potential cation channel subfamily A member 1 (Rattus norvegicus, UniProt Q6RI86), sequence (Q6RI86 whole entry): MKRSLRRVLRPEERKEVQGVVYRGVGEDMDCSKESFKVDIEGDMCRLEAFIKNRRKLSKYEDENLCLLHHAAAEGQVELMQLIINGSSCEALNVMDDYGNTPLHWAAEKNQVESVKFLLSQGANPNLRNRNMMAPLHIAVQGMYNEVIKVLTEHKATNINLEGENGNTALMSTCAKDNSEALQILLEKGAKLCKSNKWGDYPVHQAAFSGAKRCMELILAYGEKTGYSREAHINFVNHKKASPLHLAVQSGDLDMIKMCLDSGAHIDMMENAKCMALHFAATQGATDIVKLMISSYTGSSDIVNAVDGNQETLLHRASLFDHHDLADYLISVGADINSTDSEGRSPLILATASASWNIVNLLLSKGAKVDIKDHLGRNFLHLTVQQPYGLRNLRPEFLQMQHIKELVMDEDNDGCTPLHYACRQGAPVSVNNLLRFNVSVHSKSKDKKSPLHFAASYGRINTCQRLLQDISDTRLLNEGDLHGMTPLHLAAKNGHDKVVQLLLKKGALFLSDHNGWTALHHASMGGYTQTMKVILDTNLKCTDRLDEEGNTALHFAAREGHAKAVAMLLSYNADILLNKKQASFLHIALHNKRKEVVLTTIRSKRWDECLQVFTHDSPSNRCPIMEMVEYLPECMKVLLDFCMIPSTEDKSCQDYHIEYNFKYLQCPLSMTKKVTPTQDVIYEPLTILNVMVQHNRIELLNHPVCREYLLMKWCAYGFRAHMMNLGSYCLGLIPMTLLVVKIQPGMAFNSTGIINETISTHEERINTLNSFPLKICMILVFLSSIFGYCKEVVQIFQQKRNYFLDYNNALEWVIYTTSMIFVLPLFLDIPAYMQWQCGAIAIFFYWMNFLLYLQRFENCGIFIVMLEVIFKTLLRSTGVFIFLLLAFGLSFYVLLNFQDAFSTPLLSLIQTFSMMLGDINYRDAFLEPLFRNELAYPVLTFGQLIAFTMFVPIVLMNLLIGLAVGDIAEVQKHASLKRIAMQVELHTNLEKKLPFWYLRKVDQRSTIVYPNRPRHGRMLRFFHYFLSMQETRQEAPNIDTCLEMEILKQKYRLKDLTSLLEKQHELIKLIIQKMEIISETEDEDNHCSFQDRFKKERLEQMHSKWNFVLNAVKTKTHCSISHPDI
Transient receptor potential cation channel subfamily A member 1 (Homo sapiens, UniProt O75762), sequence (O75762 whole entry): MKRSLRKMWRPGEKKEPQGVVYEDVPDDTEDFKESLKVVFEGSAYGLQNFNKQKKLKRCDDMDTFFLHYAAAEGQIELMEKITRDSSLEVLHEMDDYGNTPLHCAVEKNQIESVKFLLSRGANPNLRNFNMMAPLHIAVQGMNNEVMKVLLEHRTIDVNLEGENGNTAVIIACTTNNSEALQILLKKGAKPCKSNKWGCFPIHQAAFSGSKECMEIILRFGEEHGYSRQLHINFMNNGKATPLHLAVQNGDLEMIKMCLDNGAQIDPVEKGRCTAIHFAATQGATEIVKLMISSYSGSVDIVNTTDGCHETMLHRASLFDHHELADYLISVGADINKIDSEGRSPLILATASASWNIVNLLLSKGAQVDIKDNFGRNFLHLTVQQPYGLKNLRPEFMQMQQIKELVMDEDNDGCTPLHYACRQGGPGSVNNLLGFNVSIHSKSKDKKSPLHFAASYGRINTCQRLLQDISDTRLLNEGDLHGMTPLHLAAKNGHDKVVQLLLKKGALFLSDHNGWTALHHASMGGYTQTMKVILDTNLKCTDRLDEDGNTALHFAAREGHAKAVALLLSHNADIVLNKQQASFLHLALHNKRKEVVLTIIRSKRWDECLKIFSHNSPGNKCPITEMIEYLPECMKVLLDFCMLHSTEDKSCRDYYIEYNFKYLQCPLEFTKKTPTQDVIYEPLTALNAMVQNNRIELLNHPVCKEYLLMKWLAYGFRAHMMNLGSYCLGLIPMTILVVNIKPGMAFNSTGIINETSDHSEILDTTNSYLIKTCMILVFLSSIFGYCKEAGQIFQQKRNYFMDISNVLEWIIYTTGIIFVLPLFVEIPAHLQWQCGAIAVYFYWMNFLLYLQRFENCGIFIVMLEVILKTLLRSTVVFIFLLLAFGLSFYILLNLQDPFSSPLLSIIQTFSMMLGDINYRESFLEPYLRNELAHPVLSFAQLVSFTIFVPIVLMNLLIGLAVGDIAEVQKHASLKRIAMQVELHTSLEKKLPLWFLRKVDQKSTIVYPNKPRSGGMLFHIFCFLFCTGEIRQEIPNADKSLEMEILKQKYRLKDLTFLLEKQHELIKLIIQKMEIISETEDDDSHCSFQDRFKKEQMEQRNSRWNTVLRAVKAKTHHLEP

Activity [1]: > 77%
IC50 [2]: 20 nM
Vd [3]: 1.7 L/kg
AUC(0-inf) [4]: 19.8 µM·h
solubility [5]: 226 µM (≈ 83.8 µg/mL)
solubility [6]: 248 µM (≈ 92 µg/mL)
IC50 [7]: 19 nM
Cp(f) (Plasma): 190 nM
Activity (Rattus norvegicus): > 77%
Activity [8]: > 77%
Activity [9]: > 77%
Compound: Cn1cnc2ncn(Cc3nc(CCc4ccc(Cl)cc4)no3)c(=O)c21

Reference: ChEMBL document CHEMBL3784976 (J Med Chem, 2016)
